The values that follow come from ChEMBL document CHEMBL1629544, “Inhibitors of strand transfer that prevent integration and inhibit human T-cell leukemia virus type 1 early replication” (Antimicrob Agents Chemother, 2008).

The source made the active and inactive calls. The calls are words filed in the database; no cut-off is given here.

For data set [1], the system named is PBMC. The data set can be described thus: Growth inhibition of human PBMC cells cocultured with irradiated HTLV-1 positive MT2 cells at 50 uM after 21 days. In kind it is functional, cell-based. The method in brief: (§1)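 PBMCs from HTLV-1-seronegative donors (Ficoll separation) were cocultured 5:1 with 60 Gy-irradiated HTLV-1-positive MT2 cells in RPMI 1640 with 100 U/ml IL-2. Compounds in DMSO were added at onset at final 0, 50, 100 or 250 μM, then at half the initial concentration on days 4, 7 and 10. Cells were counted on days 7, 14 and 21.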

Data set [2] concerns Human T-cell leukemia virus type I. The data set can be described thus: Antiviral activity against HTLV-1 infected in PBMC cells cocultured with irradiated HTLV-1 positive MT2 cells assessed as decrease in […] load at 50 uM after 7 days by RT-PCR. In kind it is functional, organism-based. The method in brief:
(§2)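 Donor PBMCs were cocultured 5:1 with 60 Gy-irradiated MT2 cells plus IL-2, with compound (DMSO) at 0, 50 or 100 μM, redosed at half concentration on days 4, 7 and 10. DNA was extracted on day 7. Real-time quantitative PCR for tax with albumin normalization used 250 ng DNA per reaction, in triplicate. The untreated load was set to 100 units.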

Data set [3] concerns PBMC. The data set can be described thus: Growth inhibition of human PBMC cells cocultured with irradiated HTLV-1 positive MT2 cells at 100 uM after 14 days. It counts as functional, cell-based. The method in brief:
as §1

For data set [4], the system named is Human T-cell leukemia virus type I. The experiment in a line: Antiviral activity against HTLV-1 infected in PBMC cells cocultured with irradiated HTLV-1 positive MT2 cells assessed as decrease in […] load 100 uM after 7 days by RT-PCR. It counts as functional, organism-based. The method in brief:
as §2

Data set [5] has the same test system. The experiment in a line: Antiviral activity against HTLV-1 infected in PBMC cells cocultured with irradiated HTLV-1 positive MT2 cells assessed as decrease in […] load by RT-PCR. It counts as functional, organism-based. The method in brief: as §2
Data set [6] relates to PBMC. The data set can be described thus: Growth inhibition of human PBMC cells cocultured with irradiated HTLV-1 positive MT2 cells at 100 uM after 21 days. It counts as functional, cell-based. The method in brief: as §1
A short description of data set [7]: Cytotoxic activity against human PBMC cells. In kind it is cell-based. The method in brief: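 Fresh uninfected PBMCs were cultured with various inhibitor concentrations, including 250, 500 and 1,000 μM, in three experiments per concentration. Cell viability was measured to derive CC50.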
Data set [8] relates to PBMC. The data set can be described thus: Growth inhibition of human PBMC cells cocultured with irradiated HTLV-1 positive MT2 cells at 250 uM after 21 days. It counts as functional, cell-based. In a few lines:
as §1

Data set [9] relates to PBMC. The experiment in a line: Growth inhibition of human PBMC cells cocultured with irradiated HTLV-1 positive MT2 cells at 250 uM after 7 days. In kind it is functional, cell-based. In a few lines: as §1
Data set [10] has as its system PBMC. The data set can be described thus: Growth inhibition of human PBMC cells cocultured with irradiated HTLV-1 positive MT2 cells at 250 uM after 14 days. In kind it is functional, cell-based. In a few lines: as §1
The subject of data set [11] is PBMC. The experiment in a line: Growth inhibition of human PBMC cells cocultured with irradiated HTLV-1 positive MT2 cells at 50 uM after 14 days. In kind it is functional, cell-based. The method in brief: as §1
The test system of data set [12] is PBMC. The experiment in a line: Growth inhibition of human PBMC cells cocultured with irradiated HTLV-1 positive MT2 cells at 50 uM after 7 days. In kind it is functional, cell-based. In a few lines: as §1
Data set [13] relates to PBMC. The data set can be described thus: Growth inhibition of human PBMC cells cocultured with irradiated HTLV-1 positive MT2 cells at 100 uM after 7 days. It counts as functional, cell-based. In a few lines:
as §1

For data set [14], the system named is Human T-cell leukemia virus type I. The experiment in a line: Inhibition of HTLV-1 integrase strand transfer activity at 10 uM. In a few lines:
(§3)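 Recombinant HTLV-1 integrase, expressed in E. coli BL21(DE3) and Ni-NTA purified. Donor was a 3′-recessed double-strand 54-bp HTLV-1 3′ LTR with synthetic target DNA, 1 pmol each oligonucleotide. Buffer: 25 mM HEPES pH 7.4, 10 mM β-mercaptoethanol, 10% glycerol, 7.5 mM MnCl₂. Incubated 60 min at 37°C. Products quantified by fluorescent PCR peak intensity, in triplicate; approximate IC50 by linear regression.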

Data set [15] can be described thus: Inhibition of HTLV-1 integrase strand transfer activity. Set-up: species or system Human T-cell leukemia virus type I. In a few lines:
as §3

Data set [16] has as its system Human T-cell leukemia virus type I. The experiment in a line: Inhibition of HTLV-1 integrase strand transfer activity at 2 uM. The method in brief:
as §3

For data set [17] the test system is unchanged. The experiment in a line: Inhibition of HTLV-1 integrase strand transfer activity at 5 uM. In a few lines:
as §3

Data set [18] deals with PBMC. The data set can be described thus: Inhibition of HTLV-1 integrase strand transfer activity in PBMC cells at 50 uM measured on day 21. It counts as cell-based. The note with it: Human T-cell leukemia virus type I.
In data set [19] the test system is PBMC. The experiment in a line: Inhibition of HTLV-1 integrase strand transfer activity in PBMC cells at 100 uM measured on day 21. The conditions noted are these: Human T-cell leukemia virus type I. In kind it is cell-based.

Regarding `O=C(O)C(=O)CC(=O)c1cccc(Cc2ccccc2)c1`, the inhibition entry in the data set on PBMC [1], in the data set on PBMC [3], with PBMC [6], with PBMC [8], with PBMC [9] and in the data set with PBMC [10] was “Active” throughout. Further, the inhibition result in the data set with PBMC [11], with PBMC [12] and in the data set on PBMC [13] was “Active” throughout. The outcome in data set [2], in data set [4] and in data set [5] was Active. For the same compound, half-maximal cytotoxicity in [7] (CC50) was put at 220 µM.
Turning to `COc1cc(/C=C/c2ccc3ccc(C(=O)O)c(O)c3n2)cc(O)c1O`, the inhibition entry (in data set [14]; with PBMC [1]; with PBMC [3]; with PBMC [6]; in the data set with PBMC [8]; in [16]) was “Active” each time. Also, the inhibition entry (in the data set with PBMC [9]; in the data set on PBMC [10]; in the data set on PBMC [11]; in data set [17]; in the data set on PBMC [12]; in the data set with PBMC [13]) was “Active” in each case. For the same compound, in [15], the IC50 is 5.2 µM.
In the case of `O=C(O)C(=O)CC(=O)c1cccn1Cc1ccc(F)cc1`, the inhibition entry in the data set on PBMC [1], in the data set on PBMC [18], in the data set on PBMC [3], in the data set with PBMC [19], with PBMC [6] and in the data set on PBMC [8] was “Active” each time. Besides, the inhibition entry with PBMC [9], in the data set on PBMC [10], in the data set on PBMC [11], in the data set with PBMC [12] and in the data set with PBMC [13] was “Active” each time. In data set [7], this compound showed a CC50 of 520 µM.
Turning to `O=C(O)c1ccc2ccc(/C=C/c3cc(O)c(O)c(O)c3)nc2c1O`, the midpoint of cytotoxicity in [7], the CC50, lay at 10.7 µM.
`O=C(O)c1ccc2ccc(/C=C/c3ccc(O)c(O)c3)nc2c1O`: the inhibition result in the data set with PBMC [1], in the data set on PBMC [3], with PBMC [6], in the data set on PBMC [8], in the data set on PBMC [9] and in the data set on PBMC [10] was “Active” throughout. Also, the inhibition result in the data set on PBMC [11], in the data set with PBMC [12] and with PBMC [13] was “Active” in each case. For the same compound, the result in [2], in data set [4] and in [5] was Active.
Turning to `COc1cc(/C=C/c2ccc3ccc(C(=O)O)c(O)c3n2)cc(OC)c1O`, the inhibition entry (in [14]; in the data set on PBMC [1]; in the data set on PBMC [3]; in the data set with PBMC [6]; with PBMC [8]; in data set [16]) was “Active” each time. Further, the inhibition result (with PBMC [9]; in the data set with PBMC [10]; with PBMC [11]; in [17]; in the data set with PBMC [12]; in the data set with PBMC [13]) was “Active” throughout. In data set [15], half-maximal inhibition (IC50) required 7.2 µM.
